ChEMBL document CHEMBL1250542, “Synthesis and biological evaluation of a series of aromatic bisphosphonates” (Bioorg Med Chem, 2010)
One block for each compound: values may come before it. Active and inactive are the calls of the source. No cut-off for these calls is given here.

Legend:
[1] = molecular target: T1, Geranylgeranyl pyrophosphate synthase (Homo sapiens) (UniProt O95749); experiment: Inhibition of GST-tagged human recombinant GGDPS expressed in BL21 gold bacteria at 10 uM by liquid scintillation counting
T1 sequence (whole entry): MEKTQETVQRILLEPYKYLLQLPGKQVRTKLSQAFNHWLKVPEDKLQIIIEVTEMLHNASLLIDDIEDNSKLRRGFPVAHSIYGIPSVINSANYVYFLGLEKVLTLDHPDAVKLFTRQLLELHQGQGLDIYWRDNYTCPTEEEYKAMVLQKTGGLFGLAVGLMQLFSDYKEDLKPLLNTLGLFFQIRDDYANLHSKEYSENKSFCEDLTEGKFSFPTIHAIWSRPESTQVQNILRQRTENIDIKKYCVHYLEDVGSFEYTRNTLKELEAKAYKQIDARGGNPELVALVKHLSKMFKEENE
How it was run: (§1)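 Purified recombinant human GGDPS in buffer containing 0.5 mM MgCl₂ and 0.5 mM ZnCl₂ was preincubated with compounds for 10 min. Reactions were started with ¹⁴C-IPP plus FPP and run for 1 h at 37 °C. Products were extracted into water-saturated butanol, washed twice with saturated water, and counted by liquid scintillation. Data are from a single-concentration screen and concentration–response curves with IC₅₀ extrapolated, mean SD, n = 2.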

[2] = molecular target: T2, Farnesyl pyrophosphate synthase (Homo sapiens) (UniProt P14324); experiment: Inhibition of FDPS in human K562 cells assessed as reduction of Ras protein farnesylation after 48 hrs by Western blotting; type: cell-based
T2 sequence (whole entry): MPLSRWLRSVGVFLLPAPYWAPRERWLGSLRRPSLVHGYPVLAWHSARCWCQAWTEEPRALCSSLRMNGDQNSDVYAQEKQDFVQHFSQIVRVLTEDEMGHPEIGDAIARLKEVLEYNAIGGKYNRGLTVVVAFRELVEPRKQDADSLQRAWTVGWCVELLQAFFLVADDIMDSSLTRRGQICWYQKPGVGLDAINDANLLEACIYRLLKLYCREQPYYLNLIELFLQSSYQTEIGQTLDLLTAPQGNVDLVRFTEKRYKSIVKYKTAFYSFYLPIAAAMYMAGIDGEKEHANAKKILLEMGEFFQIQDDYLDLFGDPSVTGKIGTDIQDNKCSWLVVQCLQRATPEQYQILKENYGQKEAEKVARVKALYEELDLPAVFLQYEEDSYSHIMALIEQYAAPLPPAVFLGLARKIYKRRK
How it was run: (§2)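 Prenylation in intact cells: K562 cells at 5 × 10⁵ cells/mL were incubated with compounds or lovastatin for 48 h, as a single-concentration screen or a concentration series. Lysates were made in 2% SDS/66 mM Tris and protein was measured by BCA. Samples were resolved on 12% and 15% gels, transferred to PVDF, and probed for pan-Ras, Rap1a or Rab6, with α-tubulin as reference. Detection was by ECL.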

[3] = test system: K562; experiment: Inhibition of GGTase1 in human K562 cells assessed as reduction of Rap1a protein geranylgeranylation at 50 uM after 48 hrs by Western blotting; type: cell-based; how it was run: as §2
[4] = test system: K562; experiment: Inhibition of GGTase1 in human K562 cells assessed as reduction of Rap1a protein geranylgeranylation at 12.5 uM after 48 hrs by Western blotting; type: cell-based; how it was run: as §2
[5] = molecular target: T2, Farnesyl pyrophosphate synthase (Homo sapiens); experiment: Inhibition of FDPS in human K562 cells assessed as reduction Ras protein farnesylation after 48 hrs by Western blotting in presence of mevalonate and FPP; type: cell-based
How it was run: (§3)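 Add-back assay: K562 cells at 5 × 10⁵ cells/mL were exposed for 48 h to compounds, or to lovastatin, with or without exogenous mevalonate, FPP or GGPP. Lysates were made in 2% SDS/66 mM Tris and protein was measured by BCA. Samples were run on 12% and 15% SDS gels, transferred to PVDF, and immunoblotted for pan-Ras, Rap1a or Rab6, with α-tubulin as reference. Detection was by ECL.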

[6] = molecular target: T1, Geranylgeranyl pyrophosphate synthase (Homo sapiens); experiment: Inhibition of GGDPS in human K562 cells assessed as reduction Rap1a protein geranylgeranylation after 48 hrs by Western blotting in presence GGPP; type: cell-based; how it was run: as §3
[7] = molecular target: T1, Geranylgeranyl pyrophosphate synthase (Homo sapiens); experiment: Inhibition of GGDPS in human K562 cells assessed as reduction Rab6 protein geranylgeranylation after 48 hrs by Western blotting in presence GGPP; type: cell-based; how it was run: as §3
[8] = test system: K562; experiment: Anticancer activity against human K562 cells assessed as inhibition of DNA synthesis by [3H]thymidine incorporation assay; type: functional, cell-based
How it was run: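 [³H]thymidine (3.75 Ci/mmol in media) was added at 44 or 68 h. At 48 or 72 h, cells were harvested onto glass microfiber paper and incorporated label was scintillation counted. Proliferation is expressed as % of untreated cells, mean S.E., n = 4.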

[9] = molecular target: T3, Geranylgeranyl pyrophosphate synthase (Homo sapiens, UniProt O95749); experiment: Inhibition of GST-tagged human recombinant GGDPS expressed in BL21 gold bacteria by liquid scintillation counting; how it was run: as §1
T3 sequence (O95749 whole entry): T1 sequence (whole entry)

[10] = test system: K562; experiment: Inhibition in human K562 cells assessed as reduction of RAB6 protein geranylgeranylation after 48 hrs by Western blotting
[11] = test system: K562; experiment: Inhibition of GGTase1 in human K562 cells assessed as reduction of Rap1a protein geranylgeranylation after 48 hrs by Western blotting; type: cell-based; how it was run: as §2

- inhibition activity call (active/not active) [1]: Active
Compound: CC(C)=CCC/C(C)=C/CC(Cc1cccnc1)(P(=O)(O)O)P(=O)(O)O

Compound: CC(C)=CCc1ccc(CC(P(=O)(O)O)P(=O)(O)O)cc1
- inhibition activity call (active/not active) [1]: inactive

- inhibition activity call (active/not active) [1]: Active
- inhibition [2]: inactive
- inhibition [5]: Active
- inhibition [6]: inactive
- inhibition [7]: inactive
- IC50 [9]: 250 nM
Compound: CC(C)=CCC/C(C)=C/CC(Cc1cccc(CC=C(C)C)c1)(P(=O)(O)O)P(=O)(O)O
- inhibition [3]: Active
- Activity [4]: Active
- inhibition [8]: Active
- inhibition [10]: Active

- inhibition activity call (active/not active) [1]: Active
Compound: CC(C)=CCC/C(C)=C/CC(Cc1ccccc1)(P(=O)(O)O)P(=O)(O)O

- inhibition activity call (active/not active) [1]: inactive
Compound: O=P(O)(O)C(Cc1ccccc1)P(=O)(O)O

- inhibition activity call (active/not active) [1]: Active
- inhibition [2]: inactive
- inhibition [5]: Active
- inhibition [6]: inactive
- inhibition [7]: inactive
- IC50 [9]: 800 nM
Compound: CC(C)=CCC/C(C)=C/CC(Cc1ccc(CC=C(C)C)cc1)(P(=O)(O)O)P(=O)(O)O
- inhibition [3]: Active
- inhibition [8]: Active
- inhibition [10]: Active

- inhibition activity call (active/not active) [1]: inactive
Compound: CC(C)=CCc1cccc(CC(P(=O)(O)O)P(=O)(O)O)c1

- inhibition [5]: inactive
Compound: CC[C@H](C)C(=O)O[C@H]1C[C@@H](C)C=C2C=C[C@H](C)[C@H](CC[C@@H]3C[C@@H](O)CC(=O)O3)[C@H]21
- inhibition [11]: Active
